# Data taken from ChEMBL document CHEMBL2384950, “2-(3-Fluoro-4-methylsulfonylaminophenyl)propanamides as potent TRPV1 antagonists: structure activity relationships of the 2-oxy pyridine C-region” (Eur J Med Chem, 2013).
# pIC50, pKi: −log10 of the molar value.
# Experiments:
# [1] = molecular target: T1, Transient receptor potential cation channel subfamily V member 1 (Homo sapiens, UniProt Q8NER1); experiment: Antagonist activity at human TRPV1 expressed in CHOK1 cells assessed as inhibition of capsaicin-induced activity by FLIPR assay; format: cell-based, CHO-K1
# [2] = molecular target: T1, Transient receptor potential cation channel subfamily V member 1; experiment: Antagonist activity at human TRPV1 expressed in CHOK1 cells assessed as inhibition of pH 6 to 6.3-induced activity by FLIPR assay; format: cell-based, CHO-K1
# [3] = test system: Mus musculus; experiment: Analgesic activity in NMRI mouse assessed as inhibition of formalin-induced nociceptive response at 0.3 mg/kg, po mesaured for 21 to 24 mins relative to control; format: functional
# Method in brief: (§1)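 Oral dosing in mice, randomized dose and vehicle groups, 10 animals per group, vehicle control each study. 20 μl 1% formalin in 0.9% NaCl injected subcutaneously into dorsal right hind paw. Time spent licking and biting the injected paw counted 21–24 min post-formalin. Reported as % inhibition (mean ± SEM) versus vehicle; Kruskal–Wallis test.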
# [4] = test system: Mus musculus; experiment: Analgesic activity in NMRI mouse assessed as inhibition of formalin-induced nociceptive response at 0.1 mg/kg, po mesaured for 21 to 24 mins relative to control; format: functional; method in brief: as §1
# [5] = molecular target: T1, Transient receptor potential cation channel subfamily V member 1; experiment: Antagonist activity at human TRPV1 expressed in CHOK1 cells assessed as inhibition of heat 45 degC-induced activity after 5 mins by FLIPR assay; format: cell-based, CHO-K1
# [6] = molecular target: T1, Transient receptor potential cation channel subfamily V member 1; experiment: Antagonist activity at human TRPV1 expressed in CHOK1 cells assessed as inhibition of N-arachidonoyldopamine-induced activity after 5 mins by FLIPR assay; format: cell-based, CHO-K1
# T1 sequence (Q8NER1 whole entry): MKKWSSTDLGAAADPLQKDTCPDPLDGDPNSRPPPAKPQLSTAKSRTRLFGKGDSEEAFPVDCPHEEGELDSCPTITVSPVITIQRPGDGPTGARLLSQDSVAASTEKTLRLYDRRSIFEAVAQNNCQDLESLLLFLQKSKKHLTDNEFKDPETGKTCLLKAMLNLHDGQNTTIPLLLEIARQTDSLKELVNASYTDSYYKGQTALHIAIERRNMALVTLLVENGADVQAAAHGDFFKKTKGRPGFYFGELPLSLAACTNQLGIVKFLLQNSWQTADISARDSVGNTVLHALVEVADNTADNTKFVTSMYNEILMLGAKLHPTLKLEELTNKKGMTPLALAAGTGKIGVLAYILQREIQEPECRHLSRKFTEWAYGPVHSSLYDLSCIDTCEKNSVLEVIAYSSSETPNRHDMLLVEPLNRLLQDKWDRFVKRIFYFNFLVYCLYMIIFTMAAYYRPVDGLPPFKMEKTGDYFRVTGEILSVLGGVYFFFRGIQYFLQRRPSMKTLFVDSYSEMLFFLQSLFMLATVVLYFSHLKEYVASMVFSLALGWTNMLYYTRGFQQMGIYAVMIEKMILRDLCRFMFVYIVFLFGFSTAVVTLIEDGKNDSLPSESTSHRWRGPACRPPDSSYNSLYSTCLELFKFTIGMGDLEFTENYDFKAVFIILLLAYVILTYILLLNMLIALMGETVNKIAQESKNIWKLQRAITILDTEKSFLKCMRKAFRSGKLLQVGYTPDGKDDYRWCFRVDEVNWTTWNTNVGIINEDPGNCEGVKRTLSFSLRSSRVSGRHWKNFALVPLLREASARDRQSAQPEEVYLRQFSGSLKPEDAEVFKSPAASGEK
Structure (SMILES),pKi [1],pIC50 [2],also measured
CC(C(=O)NCc1ccc(C(C)(C)C)cc1)c1ccc(NS(C)(=O)=O)c(F)c1 (stereo not given),7.35,5.70,–
CC(C(=O)NCc1ccc(C(F)(F)F)nc1OC1CCNCC1)c1ccc(NS(C)(=O)=O)c(F)c1 (stereo not given),–,< 5.00,–
CC(C(=O)NCc1ccc(C(F)(F)F)nc1OCCc1ccccc1)c1ccc(NS(C)(=O)=O)c(F)c1 (stereo not given),9.30,7.56,–
CC(C)COc1nc(C(F)(F)F)ccc1CNC(=O)C(C)c1ccc(NS(C)(=O)=O)c(F)c1 (stereo not given),–,–,inhibition in vivo at 0.3 mg/kg [3]: 60.8%; inhibition in vivo at 0.1 mg/kg [4]: 63.4%; pIC50 [5]: 7.17; pKi [6]: 9.54
CC(C(=O)NCc1ccc(C(F)(F)F)nc1OCc1cc(Cl)cc(Cl)c1)c1ccc(NS(C)(=O)=O)c(F)c1 (stereo not given),8.59,6.94,–
CC(C(=O)NCc1ccc(C(F)(F)F)nc1OCc1cccc(Cl)c1)c1ccc(NS(C)(=O)=O)c(F)c1 (stereo not given),8.31,7.02,–
CC(C(=O)NCc1ccc(C(F)(F)F)nc1OC[C@@H]1C[C@H]1C)c1ccc(NS(C)(=O)=O)c(F)c1 (stereo not given in full),9.52,8.29,–
CC(C(=O)NCc1ccc(C(F)(F)F)nc1OCc1cccc(F)c1)c1ccc(NS(C)(=O)=O)c(F)c1 (stereo not given),9.10,7.16,–
CC1CC(C)CC(Oc2nc(C(F)(F)F)ccc2CNC(=O)C(C)c2ccc(NS(C)(=O)=O)c(F)c2)C1 (stereo not given),–,6.76,–
CC(C(=O)NCc1ccc(C(F)(F)F)nc1OCC1CCNCC1)c1ccc(NS(C)(=O)=O)c(F)c1 (stereo not given),–,< 5.00,–
CCC(CC)Oc1nc(C(F)(F)F)ccc1CNC(=O)C(C)c1ccc(NS(C)(=O)=O)c(F)c1 (stereo not given),–,< 5.00,–
CCCCC(CCC)Oc1nc(C(F)(F)F)ccc1CNC(=O)C(C)c1ccc(NS(C)(=O)=O)c(F)c1 (stereo not given),9.30,–,–
COCCOc1nc(C(F)(F)F)ccc1CNC(=O)C(C)c1ccc(NS(C)(=O)=O)c(F)c1 (stereo not given),7.31,–,–
CCOCCOc1nc(C(F)(F)F)ccc1CNC(=O)C(C)c1ccc(NS(C)(=O)=O)c(F)c1 (stereo not given),7.30,–,–
CC(C(=O)NCc1ccc(C(F)(F)F)nc1OCc1ccccc1)c1ccc(NS(C)(=O)=O)c(F)c1 (stereo not given),–,–,inhibition in vivo at 0.3 mg/kg [3]: 54.1%; inhibition in vivo at 0.1 mg/kg [4]: 41.8%; pIC50 [5]: 7.28; pKi [6]: 12.00
COc1ccc(COc2nc(C(F)(F)F)ccc2CNC(=O)C(C)c2ccc(NS(C)(=O)=O)c(F)c2)cc1 (stereo not given),8.59,6.19,–
CC(C(=O)NCc1ccc(C(F)(F)F)nc1OCc1cc(F)cc(F)c1)c1ccc(NS(C)(=O)=O)c(F)c1 (stereo not given),9.00,7.03,–
CC1CCN(c2nc(C(F)(F)F)ccc2CNC(=O)C(C)c2ccc(NS(C)(=O)=O)c(F)c2)CC1 (stereo not given),–,–,pIC50 [5]: 8.35; pKi [6]: 9.64
CC(C(=O)NCc1ccc(C(F)(F)F)nc1OCCC1CCCCN1C(=O)OC(C)(C)C)c1ccc(NS(C)(=O)=O)c(F)c1 (stereo not given),9.52,7.78,–
